Values after ≈ are worked out from the molar mass of the structure shown. Active and inactive are the calls of the source. No cut-off for these calls is given here.
How the values were obtained:
[1] = system: Yersinia pseudotuberculosis; assay: Inhibition of type 3 secretion in Yersinia pseudotuberculosis at 10 uM by reporter gene assay
In short: (§1)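 Y. pseudotuberculosis T3S-linked reporter-gene screen, luminescence read on filter-based plate reader; compounds added from DMSO solutions. Tested at 10, 20, 50 and 100 µM, expressed as percent inhibition. EC50 taken from dose-response curves. Activity also checked with detergent present to exclude aggregation.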

[2] = system: Yersinia pseudotuberculosis; assay: Inhibition of type 3 secretion in Yersinia pseudotuberculosis at 20 uM by reporter gene assay; in short: as §1
[3] = system: Yersinia pseudotuberculosis; assay: Inhibition of type 3 secretion in Yersinia pseudotuberculosis at 50 uM by reporter gene assay; in short: as §1
[4] = system: Yersinia pseudotuberculosis; assay: Inhibition of type 3 secretion in Yersinia pseudotuberculosis at 100 uM by reporter gene assay; in short: as §1
[5] = system: Chlamydia trachomatis; assay: Antibacterial activity against Chlamydia trachomatis infected in HeLa cells at 100 uM up to 6 hrs; format: functional, organism-based
[6] = Cytotoxicity against human HeLa cells assessed as cell viability at 2 time MIC; format: cell-based; conditions: read-out: Activity
[7] = system: Chlamydia trachomatis; assay: Antibacterial activity against Chlamydia trachomatis infected in HeLa cells; format: functional
In short: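 HeLa cells infected with C. trachomatis […] and incubated with compound in a dilution series, with a DMSO-treated control. Chlamydial inclusions are immunostained green and HeLa cells counterstained red. Inclusion size and number and HeLa cell morphology are judged by fluorescence microscopy. MIC is read from the absence of visible inclusions.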

[8] = biological target: Tyrosine-protein phosphatase YopH (Yersinia pseudotuberculosis serotype I (strain IP32953)) (UniProt P08538); assay: Inhibition of Yersinia pseudotuberculosis phosphatase activity of secreted YopH at 10 uM
In short: (§2)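 Phosphatase activity of YopH secreted by Y. pseudotuberculosis, measured at 10, 20, 50 and 100 µM; expressed as percent inhibition. Some runs used HCl salt form.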

[9] = biological target: Tyrosine-protein phosphatase YopH (Yersinia pseudotuberculosis serotype I (strain IP32953)) (UniProt P08538); assay: Inhibition of Yersinia pseudotuberculosis phosphatase activity of secreted YopH at 20 uM; in short: as §2
[10] = biological target: Tyrosine-protein phosphatase YopH (Yersinia pseudotuberculosis serotype I (strain IP32953)) (UniProt P08538); assay: Inhibition of Yersinia pseudotuberculosis phosphatase activity of secreted YopH at 50 uM; in short: as §2
[11] = biological target: Tyrosine-protein phosphatase YopH (Yersinia pseudotuberculosis serotype I (strain IP32953)) (UniProt P08538); assay: Inhibition of Yersinia pseudotuberculosis phosphatase activity of secreted YopH at 100 uM; in short: as §2
[12] = (§3) Inhibition of type 3 secretion in Yersinia pseudotuberculosis by reporter gene assay; in short: as §1
[13] = system: Yersinia pseudotuberculosis; assay: as §3; in short: as §1
[14] = biological target: Tyrosine-protein phosphatase YopH (Yersinia pseudotuberculosis serotype I (strain IP32953)) (UniProt P08538); assay: Inhibition of Yersinia pseudotuberculosis phosphatase activity of secreted YopH; in short: as §2
[15] = system: Yersinia pseudotuberculosis; assay: Antibacterial activity against wild type Yersinia pseudotuberculosis infected in mouse J774 cells assessed as increase of host cell viability at 3.1 to 25 uM; format: functional, organism-based
In short: (§4)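 J774 macrophages infected with Y. pseudotuberculosis, wild-type (pIB102) or T3S-deficient mutant (pIB604); uninfected control included. Viability read with CalceinAM fluorescence (green conversion in healthy cells). 100% = uninfected cells given DMSO alone.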

[16] = system: Yersinia pseudotuberculosis; assay: Antibacterial activity against T3S deficient Yersinia pseudotuberculosis infected in mouse J774 cells assessed as increase of host cell viability at 3.1 to 25 uM; format: functional, organism-based; in short: as §4
[17] = system: J774; assay: Cytotoxicity against mouse J774 cells assessed as cell viability at 3.1 to 25 uM; format: cell-based; conditions: j774, 25 µM

Chain of Tyrosine-protein phosphatase YopH (Yersinia pseudotuberculosis serotype I (strain IP32953)) (P08538 whole entry): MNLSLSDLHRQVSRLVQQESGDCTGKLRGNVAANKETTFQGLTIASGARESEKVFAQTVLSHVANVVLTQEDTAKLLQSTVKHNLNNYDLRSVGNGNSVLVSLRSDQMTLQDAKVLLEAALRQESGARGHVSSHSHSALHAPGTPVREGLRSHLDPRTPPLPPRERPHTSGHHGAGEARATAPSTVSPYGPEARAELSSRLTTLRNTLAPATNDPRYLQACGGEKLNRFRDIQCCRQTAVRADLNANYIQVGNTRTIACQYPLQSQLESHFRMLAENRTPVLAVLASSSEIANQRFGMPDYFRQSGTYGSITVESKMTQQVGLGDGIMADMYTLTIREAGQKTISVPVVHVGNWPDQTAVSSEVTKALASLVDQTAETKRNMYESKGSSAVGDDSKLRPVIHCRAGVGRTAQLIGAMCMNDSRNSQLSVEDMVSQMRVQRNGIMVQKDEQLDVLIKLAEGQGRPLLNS

With `CC1CN(Cc2cc([N+](=O)[O-])c3cccnc3c2O)CC(C)O1` (stereo not drawn) the inhibition [1] was “inactive”, the inhibition [2] was “inactive” and the inhibition [3] was 76%. It also gave an inhibition [4] of 93%.
In the case of `O=[N+]([O-])c1cc(CN2CCN(c3ccccc3)CC2)c(O)c2ncccc12`, the Activity [5] is reported as “inactive”, the viability [6] is reported as 66.3% and the MIC [7] is reported as 25 µM (≈ 9.11 µg/mL). The inhibition [1] was 66%, the inhibition [2] was 88% and the inhibition [3] was 94%. For the same compound, the inhibition [4] was 97%, the inhibition [8] was 49% and the inhibition [9] was 73%. The inhibition [10] was 77%, the inhibition [11] was 79% and the EC50 [12] was 12.4 µM. The inhibition [13] was “Dose-dependent effect”, the inhibition [14] was “Dose-dependent effect” and the Activity [15] was “Active”. For the same compound, the Activity [16] was “inactive” and the Activity [17] was “Toxic”.
With `Cc1cccc(N2CCN(Cc3cc(Br)c4cccnc4c3O)CC2)c1` the inhibition [1] was “inactive”, the inhibition [2] was “inactive” and the inhibition [3] was 41%. It also gave an inhibition [4] of 81%.
For `O=[N+]([O-])c1ccc(O)c(CN2CCN(c3ccc(Cl)cc3)CC2)c1`, the inhibition [1] was “inactive”, the inhibition [2] was “inactive” and the inhibition [3] was “inactive”. The inhibition [4] was “inactive”.
In the case of `Oc1c(CN2CCN(c3ccc(F)cc3)CC2)cc(Cl)c2cccnc12`, the inhibition [1] is reported as “inactive”, the inhibition [2] is reported as “inactive” and the inhibition [3] is reported as 93%. The inhibition [4] was 97%.
For `CCOc1ccccc1N1CCN(Cc2cc(Cl)c3cccnc3c2O)CC1`, the inhibition [1] was “inactive”, the inhibition [2] was “inactive” and the inhibition [3] was 37%. For the same compound, the inhibition [4] was 89%.
With `Oc1c(CN2CCN(c3ccccn3)CC2)cc(Cl)c2cccnc12` the inhibition [1] was “inactive”, the inhibition [2] was “inactive” and the inhibition [3] was 80%. It also gave an inhibition [4] of 98%.
For `Oc1c(CN2CCN(c3ccc(F)cc3)CC2)cc(Br)c2cccnc12`, the inhibition [1] was “inactive”, the inhibition [2] was “inactive” and the inhibition [3] was 78%. It also gave an inhibition [4] of 89%.
For `O=[N+]([O-])c1cc(CN2CCN(c3ccccc3)CC2)c(O)c2ccccc12`, the inhibition [1] was “inactive”, the inhibition [2] was “inactive” and the inhibition [3] was “inactive”. For the same compound, the inhibition [4] was “inactive”.
In the case of `Oc1c(CN2CCN(c3ccc(F)cc3)CC2)ccc2cccnc12`, the inhibition [1] is reported as “inactive”, the inhibition [2] is reported as “inactive” and the inhibition [3] is reported as 58%. It also gave an inhibition [4] of 95%.

— ChEMBL document CHEMBL2021762, “Derivatives of 8-hydroxyquinoline--antibacterial agents that target intra- and extracellular Gram-negative pathogens” (Bioorg Med Chem Lett, 2012)
